This note sets out measurements from ChEMBL document CHEMBL3745632, “Development of a novel sulfonate ester-based prodrug strategy” (Bioorg Med Chem Lett, 2016).

Series [1] can be described thus: Retention time of compound by HPLC analysis. In kind it is physicochemical.
Series [2] is described as follows: Metabolic stability in CD1 mouse liver S9 fraction assessed as compound remaining at 5 mM by HPLC analysis. Type of series: ADME, subcellular. Particulars: read-out: Stability; call rule not given here.
In series [3] the test system is Serum. As to the kind of experiment: Metabolic stability in human serum assessed as compound decomposed at 5 mM by HPLC analysis. Particulars: 5000 µM. In kind it is ADME.
Series [4] in a line: Drug level in HEPES buffer treated with 200 uM (S)-4-sulfamoylphenyl 3-(2-amino-4-methylpentanamido)propane-1-sulfonate in presence of aeromonas proteolytica aminopeptidase by spectrophotometry. In kind it is ADME. Particulars: vibrio proteolyticus. Summed up: (§1)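 Each substrate (50 or 200 μM) was incubated with AAP (1.05 units/mL) in 50 mM HEPES (pH 8.0) containing 2% DMSO for varying periods. Release of the corresponding phenol was monitored over time.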

A short description of series [5]: Drug level in HEPES buffer treated with 2 mM (S)-2-methylquinolin-8-yl 3-(2-amino-4-methylpentanamido)propane-1-sulfonate for 12 hrs in presence of aeromonas proteolytica aminopeptidase by spectrophotometry. Particulars: vibrio proteolyticus. In kind it is ADME.
The nature of series [6]: Drug level in HEPES buffer treated with 50 uM (S)-2-methylquinolin-8-yl 3-(2-amino-4-methylpentanamido)propane-1-sulfonate in presence of aeromonas proteolytica aminopeptidase by spectrophotometry. In kind it is ADME. The following applies: vibrio proteolyticus. Summed up: as §1
Series [7] concerns Serum. As to the kind of experiment: Drug level in human serum treated with 5 mM (S)-2-methylquinolin-8-yl 3-(2-amino-4-methylpentanamido)propane-1-sulfonate after 24 hrs by HPLC analysis. In kind it is ADME, cell-free.
Series [8] in a line: Drug level in HEPES buffer treated with 200 uM (S)-4-chlorophenyl 3-(2-amino-4-methylpentanamido)propane-1-sulfonate in presence of aeromonas proteolytica aminopeptidase by spectrophotometry. In kind it is ADME. The following applies: vibrio proteolyticus. A digest of the protocol: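 Compound at 200 μM incubated for a given period with Aeromonas proteolytica aminopeptidase (1.05 units/mL) in 50 mM HEPES, pH 8.0, containing 2% DMSO. Liberation of the corresponding phenol was followed over time to evaluate the intramolecular cyclization rate k₂.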

Series [9] in a line: Drug level in HEPES buffer treated with 200 uM (S)-4-(trifluoromethyl)phenyl 3-(2-amino-4-methylpentanamido)propane-1-sulfonate in presence of aeromonas proteolytica aminopeptidase by spectrophotometry. In kind it is ADME. The following applies: vibrio proteolyticus. A digest of the protocol: as §1
The test system of another series is Liver. Briefly: Drug level in CD1 mouse liver S9 fraction treated with 5 mM (S)-2-methylquinolin-8-yl 3-(2-amino-4-methylpentanamido)propane-1-sulfonate after 3 hrs by HPLC analysis. In kind it is ADME, subcellular. Particulars: s9, 3 h.
Series [10] in a line: Drug metabolism in HEPES buffer assessed as aeromonas proteolytica aminopeptidase-mediated 4-(trifluoromethyl)phenol formation at 200 uM by spectrophotometry. Particulars: vibrio proteolyticus. In kind it is ADME. A digest of the protocol: as §1
Series [11] can be described thus: Drug metabolism in HEPES buffer assessed as aeromonas proteolytica aminopeptidase-mediated Isothiazolidine 1,1-dioxide formation at 200 uM by spectrophotometry. The following applies: vibrio proteolyticus. In kind it is ADME.
The nature of series [12]: Dissociation constant, pKa of the compound. Type of series: physicochemical.
Series [13] can be described thus: Inhibition of aeromonas proteolytica aminopeptidase at 5 uM incubated at pH 8 and 30 degC followed by addition of 50 uM L-leucine-p-nitroanilide substrate by spectrophotometry. The following applies: vibrio proteolyticus, pH 8, 5 µM. Summed up: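 The prodrug (5 μM) was preincubated with AAP (0.02 units/mL) at pH 8.0 and 30 °C for set times in 10 mM HEPES (pH 8.0) containing 2% DMSO. L-leucine-p-nitroanilide (50 μM) was then added, and its hydrolysis was followed at 25 °C by ΔAbs405 from released p-nitroaniline (ε405 = 10300). In the control, the prodrug was preincubated without enzyme, and AAP was added together with the substrate.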

Series [14] is described as follows: Inhibition of aeromonas proteolytica aminopeptidase using L-leucine-p-nitroanilide as substrate by spectrophotometry. Details: species or system Vibrio proteolyticus.
The nature of series [15]: Drug metabolism in HEPES buffer assessed as aeromonas proteolytica aminopeptidase-mediated 4-chlorophenol formation at 200 uM by spectrophotometry. Type of series: ADME. The following applies: vibrio proteolyticus. A digest of the protocol:
as §1

Series [16] in a line: Drug metabolism in HEPES buffer assessed as aeromonas proteolytica aminopeptidase-mediated compound hydrolysis at 2 mM by spectrophotometry. In kind it is ADME. Particulars: vibrio proteolyticus, 2000 µM.
Series [17] can be described thus: Drug metabolism in HEPES buffer assessed as aeromonas proteolytica aminopeptidase-mediated 2-methylquinolin-8-ol formation at 50 uM by spectrophotometry. Type of series: ADME. The following applies: vibrio proteolyticus. A digest of the protocol: as §1
Series [18] is described as follows: Drug metabolism in HEPES buffer assessed as aeromonas proteolytica aminopeptidase-mediated 5-chloroquinolin-8-yl 4-chlorobutane-1-sulfonate formation at 2 mM after 12 hrs by spectrophotometry. Type of series: ADME. The following applies: vibrio proteolyticus, 2000 µM.
Series [19] relates to Serum. As to the kind of experiment: Drug metabolism in human serum assessed as 2-methylquinolin-8-ol formation at 5 mM after 24 hrs by HPLC analysis. Type of series: ADME, cell-free. The following applies: 5000 µM.
A short description of series [20]: Drug metabolism in CD1 mouse S9 fraction assessed as 2-methylquinolin-8-yl 3-aminopropane-1-sulfonate formation at 5 mM after 3 hrs by HPLC analysis. Type of series: ADME, Liver. The following applies: s9, 3 h, 5000 µM.
Series [21] can be described thus: Drug metabolism in HEPES buffer assessed as aeromonas proteolytica aminopeptidase-mediated 2-methylquinolin-8-ol formation at 2 mM after 12 hrs by spectrophotometry. Particulars: vibrio proteolyticus, 2000 µM. In kind it is ADME.
Series [22] in a line: Drug metabolism in HEPES buffer assessed as aeromonas proteolytica aminopeptidase-mediated Isothiazolidine 1,1-dioxide formation at 50 uM by spectrophotometry. Type of series: ADME. The following applies: vibrio proteolyticus.
Series [23] can be described thus: Drug metabolism in HEPES buffer assessed as aeromonas proteolytica aminopeptidase-mediated 5-chloroquinolin-8-yl 3-chloropropane-1-sulfonate formation at 2 mM after 12 hrs by spectrophotometry. In kind it is ADME. The following applies: vibrio proteolyticus, 2000 µM.
A short description of series [24]: Drug metabolism in HEPES buffer assessed as aeromonas proteolytica aminopeptidase-mediated Isothiazolidine 1,1-dioxide formation at 2 mM after 12 hrs by spectrophotometry. Type of series: ADME. Particulars: vibrio proteolyticus, 2000 µM.
A short description of series [25]: Metabolic stability in human serum assessed as compound decomposed at 5 mM after 24 hrs by HPLC analysis. In kind it is ADME. Particulars: read-out: Drug metabolism.
For series [26], the system named is Serum. As to the kind of experiment: Drug metabolism in human serum assessed as 2-methylquinolin-8-yl 3-aminopropane-1-sulfonate formation at 5 mM after 24 hrs by HPLC analysis. In kind it is ADME, cell-free. The following applies: 5000 µM.
Series [27] is described as follows: Drug metabolism in HEPES buffer assessed as aeromonas proteolytica aminopeptidase-mediated compound hydrolysis at 1.3 mM by spectrophotometry. In kind it is ADME. Particulars: vibrio proteolyticus, 1300 µM.
Series [28] can be described thus: Drug metabolism in HEPES buffer assessed as aeromonas proteolytica aminopeptidase-mediated 4-hydroxybenzenesulfonamide formation at 200 uM by spectrophotometry. In kind it is ADME. Particulars: vibrio proteolyticus. A digest of the protocol: as §1

Each structure is given as a SMILES string.

In series [1], `Cc1ccc2cccc(OS(=O)(=O)CCCN=[N+]=[N-])c2n1` gave a Retention_time of 17.5 min. For the same compound, the remaining in series [2] turned out to be 88%. The Stability entry in the series on Serum [3] was “Stable”.
In the case of `NS(=O)(=O)c1ccc(O)cc1`, the Drug metabolism result in series [4] is on record as “metabolite_detected”.
Consider `Cc1ccc2cccc(O)c2n1` [8-HYDROXY QUINALDINE], for which the Drug metabolism result (in series [5]; in series [6]; in the series on Serum [7]) was “metabolite_detected” in each case. Further, the Retention_time in series [1] was 4.6 min.
With `O=S1(=O)CCCN1`, the Drug metabolism result in series [5], in series [4], in [6], in [8] and in series [9] was “metabolite_detected” throughout.
`Cc1ccc2cccc(OS(=O)(=O)CCCN)c2n1` displayed a Retention_time in series [1] of 6.5 min. Besides, the Drug metabolism entry with Serum [7] and in the series with Liver was “metabolite_detected” throughout.
As for `CC(C)C[C@H](N)C(=O)NCCCS(=O)(=O)Oc1ccc(C(F)(F)F)cc1`, the Drug metabolism entry in series [10] and in series [11] was “metabolite_detected” each time. Besides, the pKa (in general, the negative logarithm of the acid dissociation constant) in [12] came out at 8.9.
For the compound `CC(C)C[C@H](N)C(=O)NCCCCS(=O)(=O)Oc1ccc(Cl)c2cccnc12`, in series [13], the “inhibition (INH)” value is “Active”.
With `Oc1ccc(Cl)c2cccnc12` [CLOXYQUIN], the Ki (usually the equilibrium dissociation constant of an inhibitor or competing ligand from its target) in series [14] came to 190 nM. This lies in the sub-micromolar range.
As for `CC(C)C[C@H](N)C(=O)NCCCS(=O)(=O)Oc1ccc(Cl)c2cccnc12`, in [13], the “inhibition (INH)” value was “Active”.
On to `CC(C)C[C@H](N)C(=O)NCCCS(=O)(=O)Oc1ccc(Cl)cc1`, for which the Drug metabolism entry in [11] and in series [15] was “metabolite_detected” throughout. In addition, the pKa in series [12] was found to be 9.6.
Consider `Cc1ccc2cccc(OS(=O)(=O)CCCCNC(=O)[C@@H](N)CC(C)C)c2n1`, for which the Drug metabolism entry in [16] was “metabolite_detected”.
In the case of `Cc1ccc2cccc(OS(=O)(=O)CCCNC(=O)[C@@H](N)CC(C)C)c2n1`, the Retention_time in [1] worked out at 21 min. The Drug metabolism entry in series [17] is reported as “metabolite_detected”; in [18], “metabolite_notdetected”; in the series on Serum [19], “metabolite_detected”; in series [20] it was “metabolite_detected”; in [21] it was “metabolite_detected”; in series [22], “metabolite_detected”. Further, the Drug metabolism result is “metabolite_notdetected” in series [23], “metabolite_detected” in [24] and “metabolite_detected” in the series with Serum [26]. In addition, the pKa in series [12] was 10.9. The metabolised at 24 h, 5000 µM in series [25] came out at 35%.
As for `Cc1ccc2cccc(OS(=O)(=O)CCNC(=O)[C@@H](N)CC(C)C)c2n1`, the Drug metabolism result in series [27] is “metabolite_detected”.
As for `Oc1ccc(Cl)cc1` [PARACHLOROPHENOL], the Drug metabolism entry in series [8] was “metabolite_detected”.
In the case of `CC(C)C[C@H](N)C(=O)NCCCS(=O)(=O)Oc1ccc(S(N)(=O)=O)cc1`, the Drug metabolism entry in series [11] and in series [28] was “metabolite_detected” throughout. Moreover, the pKa in [12] came to 8.3.
Turning to `Oc1ccc(C(F)(F)F)cc1`, the Drug metabolism result in series [9] is reported as “metabolite_detected”.
